Data from ChEMBL document CHEMBL3525995, “CYP3A-mediated generation of aldehyde and hydrazine in atazanavir metabolism” (Drug Metab Dispos, 2011).

Columns and labels:
[1] = Drug level in wild type mouse feces treated with 50 mg/kg, po atazanavir by LC-MS/MS analysis; assay type: ADME, organism-based; design: dose 50 mg/kg, dosed compound name Azazanavir, route oral; settings: in vivo
Outline: (§1)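 Wild-type mice (n = 4) got a single oral 50 mg/kg dose and were housed individually in metabolic cages for 18 h, with urine and feces collected. Urine was diluted 1:4 in 50% acetonitrile and centrifuged. Feces were homogenized in water (1 mg/10 μl), mixed 1:1 with acetonitrile and centrifuged twice. Supernatants were analyzed by UPLC-TOFMS, with accurate mass (<10 ppm error) and MS/MS for identification.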

Liver microsome [2] = assay: Drug metabolism in human liver microsomes treated with 50 uM atazanavir by LC-MS/MS analysis; assay type: ADME
Outline: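 Human liver microsomes (0.5 g protein/l) were incubated in PBS pH 7.4 with 50 μM substrate, in duplicate. After 5 min preincubation at 37°C, 1.0 mM NADPH (final) was added and the reaction ran 30 min with shaking; incubations without NADPH served as controls. Reactions were quenched with equal-volume acetonitrile, centrifuged and analyzed by UPLC-TOFMS.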

[3] = Drug level in wild type mouse urine treated with 50 mg/kg, po atazanavir by LC-MS/MS analysis; assay type: ADME, organism-based; design: dose 50 mg/kg, dosed compound name Azazanavir, route oral; settings: in vivo; outline: as §1
Cytochrome P450 2D6 = Cytochrome P450 2D6 (Homo sapiens, UniProt P10635); assay: Drug level assessed as human CYP2D6-mediated compound formation treated with atazanavir at 50 uM by UPLC-TOFMS system; assay type: ADME; settings: recombinant enzyme
Outline: (§2)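 Each cDNA-expressed human P450 (CYP1A2, 2A6, 2B6, 2C8, 2C9, 2C19, 2D6, 2E1, 3A4; 2 pmol), plus a control, was incubated in PBS pH 7.4 with 50 μM substrate. After 5 min preincubation at 37°C, 1.0 mM NADPH (final) was added and the reaction ran 30 min with shaking. Ketoconazole (10 μM) was co-incubated as a CYP3A inhibitor, and NADPH-free incubations served as controls. Reactions were quenched with acetonitrile, centrifuged and analyzed by UPLC-TOFMS.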

Cytochrome P450 3A4 [4] = target: T1, Cytochrome P450 3A4 (Homo sapiens, UniProt P08684); assay: Drug metabolism assessed as human CYP3A4-mediated formation at 50 uM by UPLC-TOFMS system; assay type: ADME; settings: recombinant enzyme; outline: as §2
Liver microsome [5] = assay: Drug metabolism in human liver microsomes assessed as ((S)-1-{(1S,2S)-1-Benzyl-2-hydroxy-3-[N'-((S)-2-methoxycarbonylamino-3,3-dimethyl-butyryl)-N-(4-pyridin-2-yl-benzyl)-hydrazino]-propylcarbamoyl}-3-hydroxy-2-hydroxymethyl-2-methyl-propyl)-carbamic acid methyl ester formation at 50 uM by LC-MS/MS analysis; settings: in vitro
[6] = Drug excretion in wild type mouse feces assessed as methyl (S)-1-((2S,3S)-4-(2-((S)-2-amino-3,3-dimethylbutanoyl)-1-(4-(pyridin-2-yl)benzyl)hydrazinyl)-3-hydroxy-1-phenylbutan-2-ylamino)-3,3-dimethyl-1-oxobutan-2-ylcarbamate formation at 50 mg/kg, po by LC-MS/MS analysis; assay type: ADME, organism-based; design: dose 50 mg/kg, dosed compound name Azazanavir, route oral; settings: in vivo; outline: as §1
[7] = Drug excretion in wild type mouse feces assessed as methyl (S)-1-(2-((2S,3S)-3-((S)-2-amino-3,3-dimethylbutanamido)-2-hydroxy-4-phenylbutyl)-2-(4-(pyridin-2-yl)benzyl)hydrazinyl)-3,3-dimethyl-1-oxobutan-2-ylcarbamate formation at 50 mg/kg, po by LC-MS/MS analysis; assay type: ADME, organism-based; design: dose 50 mg/kg, dosed compound name Azazanavir, route oral; settings: in vivo; outline: as §1
[8] = Drug excretion in wildtype mouse urine assessed as ((S)-1-{(1S,2S)-1-Benzyl-2-hydroxy-3-[N'-((S)-2-methoxycarbonylamino-3,3-dimethyl-butyryl)-N-(4-pyridin-2-yl-benzyl)-hydrazino]-propylcarbamoyl}-3-hydroxy-2,2-dimethyl-propyl)-carbamic acid methyl ester formation at 50 mg/kg, po by LC-MS/MS analysis; assay type: ADME, organism-based; design: dose 50 mg/kg, dosed compound name Azazanavir, route oral; settings: in vivo; outline: as §1
[9] = Drug excretion in wildtype mouse feces assessed as {(S)-3-Hydroxy-1-[N'-[(2S,3S)-2-hydroxy-3-((S)-4-hydroxy-2-methoxycarbonylamino-3,3-dimethyl-butyrylamino)-4-phenyl-butyl]-N'-(4-pyridin-2-yl-benzyl)-hydrazinocarbonyl]-2,2-dimethyl-propyl}-carbamic acid methyl ester formation at 50 mg/kg, po by LC-MS/MS analysis; assay type: ADME, organism-based; design: dose 50 mg/kg, dosed compound name Azazanavir, route oral; settings: in vivo; outline: as §1
Liver microsome [10] = assay: Drug metabolism in human liver microsomes assessed as methyl (S)-1-((2S,3S)-4-(2-((S)-2-amino-3,3-dimethylbutanoyl)-1-(4-(pyridin-2-yl)benzyl)hydrazinyl)-3-hydroxy-1-phenylbutan-2-ylamino)-3,3-dimethyl-1-oxobutan-2-ylcarbamate formation by LC-MS/MS analysis
[11] = Drug excretion in wildtype mouse feces assessed as ((S)-1-{(1S,2S)-1-Benzyl-2-hydroxy-3-[N'-((S)-2-methoxycarbonylamino-3,3-dimethyl-butyryl)-hydrazino propylcarbamoyl}-2,2-dimethyl-propyl)-carbamic acid methyl ester formation at 50 mg/kg, po by LC-MS/MS analysis; assay type: ADME, organism-based; design: dose 50 mg/kg, dosed compound name Azazanavir, route oral; settings: in vivo; outline: as §1
[12] = Drug excretion in wild type mouse urine assessed as (S)-methyl 3,3-dimethyl-1-oxo-1-(2-(4-(pyridin-2-yl)benzyl)hydrazinyl)butan-2-ylcarbamate formation at 50 mg/kg, po by LC-MS/MS analysis; assay type: ADME, organism-based; design: dose 50 mg/kg, dosed compound name Azazanavir, route oral; settings: in vivo; outline: as §1
Liver microsome [13] = assay: Drug metabolism in human liver microsomes assessed as ((S)-1-{(1S,2S)-1-Benzyl-2-hydroxy-3-[N'-((S)-2-methoxycarbonylamino-3,3-dimethyl-butyryl)-N-(4-pyridin-2-yl-benzyl)-hydrazino]-propylcarbamoyl}-3-hydroxy-2,2-dimethyl-propyl)-carbamic acid methyl ester formation at 50 uM by LC-MS/MS analysis; settings: in vitro
Liver microsome [14] = assay: Drug metabolism in human liver microsomes assessed as ((S)-1-{(1S,2S)-1-Benzyl-2-hydroxy-3-[N'-((S)-2-methoxycarbonylamino-3,3-dimethyl-butyryl)-hydrazino]-propylcarbamoyl}-2,2-dimethyl-propyl)-carbamic acid methyl ester formation at 50 uM by LC-MS/MS analysis; settings: in vitro
Cytochrome P450 3A4 [15] = target: T1, Cytochrome P450 3A4; assay: Drug level assessed as human CYP3A4-mediated (S)-methyl 3,3-dimethyl-1-oxo-1-(2-(4-(pyridin-2-yl)benzyl)hydrazinyl)butan-2-ylcarbamate formation treated with 50 uM atazanavir by UPLC-TOFMS system; assay type: ADME; settings: recombinant enzyme; outline: as §2
[16] = Drug excretion in wildtype mouse urine assessed as ((S)-1-{(1S,2S)-1-Benzyl-2-hydroxy-3-[N'-((S)-2-methoxycarbonylamino-3,3-dimethyl-butyryl)-N-(4-pyridin-2-yl-benzyl)-hydrazino]-propylcarbamoyl}-3-hydroxy-2-hydroxymethyl-2-methyl-propyl)-carbamic acid methyl ester formation at 50 mg/kg, po by LC-MS/MS analysis; assay type: ADME, organism-based; design: dose 50 mg/kg, dosed compound name Azazanavir, route oral; settings: in vivo; outline: as §1
[17] = Drug excretion in wild type mouse urine assessed as methyl (S)-1-(2-((2S,3S)-3-((S)-2-amino-3,3-dimethylbutanamido)-2-hydroxy-4-phenylbutyl)-2-(4-(pyridin-2-yl)benzyl)hydrazinyl)-3,3-dimethyl-1-oxobutan-2-ylcarbamate formation at 50 mg/kg, po by LC-MS/MS analysis; assay type: ADME, organism-based; design: dose 50 mg/kg, dosed compound name Azazanavir, route oral; settings: in vivo; outline: as §1
Liver microsome [18] = assay: Drug metabolism in human liver microsomes assessed as methyl (S)-1-(2-((2S,3S)-3-((S)-2-amino-3,3-dimethylbutanamido)-2-hydroxy-4-phenylbutyl)-2-(4-(pyridin-2-yl)benzyl)hydrazinyl)-3,3-dimethyl-1-oxobutan-2-ylcarbamate formation at 50 uM by LC-MS/MS analysis; settings: in vitro
[19] = Drug excretion in wildtype mouse urine assessed as ((S)-1-{(1S,2S)-1-Benzyl-2-hydroxy-3-[N'-((S)-2-methoxycarbonylamino-3,3-dimethyl-butyryl)-hydrazino propylcarbamoyl}-2,2-dimethyl-propyl)-carbamic acid methyl ester formation at 50 mg/kg, po by LC-MS/MS analysis; assay type: ADME, organism-based; design: dose 50 mg/kg, dosed compound name Azazanavir, route oral; settings: in vivo; outline: as §1
[20] = Drug excretion in wildtype mouse feces assessed as ((S)-1-{(1S,2S)-1-Benzyl-2-hydroxy-3-[N'-((S)-2-methoxycarbonylamino-3,3-dimethyl-butyryl)-N-(4-pyridin-2-yl-benzyl)-hydrazino]-propylcarbamoyl}-3-hydroxy-2-hydroxymethyl-2-methyl-propyl)-carbamic acid methyl ester formation at 50 mg/kg, po by LC-MS/MS analysis; assay type: ADME, organism-based; design: dose 50 mg/kg, dosed compound name Azazanavir, route oral; settings: in vivo; outline: as §1
[21] = Drug excretion in wild type mouse assessed as (S)-methyl 3,3-dimethyl-1-oxo-1-(2-(4-(pyridin-2-yl)benzyl)hydrazinyl)butan-2-ylcarbamate formation at 50 mg/kg, po by LC-MS/MS analysis; assay type: ADME, organism-based; design: dose 50 mg/kg, dosed compound name Azazanavir, route oral; settings: in vivo; outline: as §1
[22] = Drug excretion in wildtype mouse feces assessed as ((S)-1-{(1S,2S)-1-Benzyl-2-hydroxy-3-[N'-((S)-2-methoxycarbonylamino-3,3-dimethyl-butyryl)-N-(4-pyridin-2-yl-benzyl)-hydrazino]-propylcarbamoyl}-3-hydroxy-2,2-dimethyl-propyl)-carbamic acid methyl ester formation at 50 mg/kg, po by LC-MS/MS analysis; assay type: ADME, organism-based; design: dose 50 mg/kg, dosed compound name Azazanavir, route oral; settings: in vivo; outline: as §1
Liver microsome [23] = assay: Drug metabolism in human liver microsomes assessed as (S)-methyl 3,3-dimethyl-1-oxo-1-(2-(4-(pyridin-2-yl)benzyl)hydrazinyl)butan-2-ylcarbamate formation at 50 uM by LC-MS/MS analysis; settings: in vitro
[24] = Drug excretion in wildtype mouse urine assessed as {(S)-3-Hydroxy-1-[N'-[(2S,3S)-2-hydroxy-3-((S)-4-hydroxy-2-methoxycarbonylamino-3,3-dimethyl-butyrylamino)-4-phenyl-butyl]-N'-(4-pyridin-2-yl-benzyl)-hydrazinocarbonyl]-2,2-dimethyl-propyl}-carbamic acid methyl ester formation at 50 mg/kg, po by LC-MS/MS analysis; assay type: ADME, organism-based; design: dose 50 mg/kg, dosed compound name Azazanavir, route oral; settings: in vivo; outline: as §1
[25] = Drug excretion in wild type mouse urine assessed as methyl (S)-1-((2S,3S)-4-(2-((S)-2-amino-3,3-dimethylbutanoyl)-1-(4-(pyridin-2-yl)benzyl)hydrazinyl)-3-hydroxy-1-phenylbutan-2-ylamino)-3,3-dimethyl-1-oxobutan-2-ylcarbamate formation at 50 mg/kg, po by LC-MS/MS analysis; assay type: ADME, organism-based; design: dose 50 mg/kg, dosed compound name Azazanavir, route oral; settings: in vivo; outline: as §1

Measured: Compound recovery

T1 sequence (P08684 whole entry): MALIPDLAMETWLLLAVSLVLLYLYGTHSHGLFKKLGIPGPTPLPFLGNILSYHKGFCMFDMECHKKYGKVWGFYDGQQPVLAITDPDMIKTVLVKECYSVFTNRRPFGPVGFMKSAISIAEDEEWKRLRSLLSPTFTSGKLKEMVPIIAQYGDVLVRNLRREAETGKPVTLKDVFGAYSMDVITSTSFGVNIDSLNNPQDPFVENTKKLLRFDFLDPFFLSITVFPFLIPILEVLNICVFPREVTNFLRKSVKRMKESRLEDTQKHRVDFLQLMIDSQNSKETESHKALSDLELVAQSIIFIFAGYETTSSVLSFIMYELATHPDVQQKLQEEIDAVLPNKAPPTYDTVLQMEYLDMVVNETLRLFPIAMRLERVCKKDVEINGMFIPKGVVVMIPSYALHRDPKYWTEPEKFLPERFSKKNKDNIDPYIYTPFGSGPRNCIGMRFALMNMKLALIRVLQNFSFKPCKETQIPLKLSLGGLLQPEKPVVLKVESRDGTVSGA
Sequence of Cytochrome P450 2D6 (P10635 whole entry): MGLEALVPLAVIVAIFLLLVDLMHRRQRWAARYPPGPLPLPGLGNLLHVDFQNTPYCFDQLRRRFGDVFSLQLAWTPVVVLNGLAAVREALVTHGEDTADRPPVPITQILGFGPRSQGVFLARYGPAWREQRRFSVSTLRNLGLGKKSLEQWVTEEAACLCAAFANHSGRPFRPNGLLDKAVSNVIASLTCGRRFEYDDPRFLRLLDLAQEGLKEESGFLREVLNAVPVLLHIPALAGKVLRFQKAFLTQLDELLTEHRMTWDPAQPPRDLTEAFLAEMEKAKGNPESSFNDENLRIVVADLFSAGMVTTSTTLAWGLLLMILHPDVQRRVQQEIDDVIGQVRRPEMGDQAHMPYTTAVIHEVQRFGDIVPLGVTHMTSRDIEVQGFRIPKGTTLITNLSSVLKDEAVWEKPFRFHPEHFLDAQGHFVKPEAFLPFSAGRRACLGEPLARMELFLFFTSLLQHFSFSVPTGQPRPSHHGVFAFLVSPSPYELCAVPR

COC(=O)N[C@H](C(=O)N[C@@H](Cc1ccccc1)[C@@H](O)C=O)C(C)(C)C
metabolite_detected: [1]

COC(=O)N[C@H](C(=O)NNCc1ccc(-c2ccccn2)cc1)C(C)(C)C
metabolite_detected: Liver microsome [2] | [3] | [1]

COC(=O)N[C@H](C(=O)NN(Cc1ccc(-c2ccccn2)cc1)C[C@H](O)[C@H](Cc1ccccc1)NC(=O)[C@@H](NC(=O)OC)C(C)(C)CO)C(C)(C)C
metabolite_detected: Liver microsome [2] | [3] | [1]

COC(=O)N[C@H](C(=O)NN(Cc1ccc(-c2ccccn2)cc1)C[C@H](O)[C@H](Cc1ccccc1)NC(=O)[C@@H](N)C(C)(C)C)C(C)(C)C
metabolite_detected: Liver microsome [2] | [3] | [1]

COC(=O)N[C@H](C(=O)N[C@@H](Cc1ccccc1)[C@@H](O)CN(Cc1ccc(-c2ccccn2)cc1)NC(=O)[C@@H](N)C(C)(C)C)C(C)(C)C
metabolite_detected: Liver microsome [2] | [3] | [1]

COC(=O)N[C@H](C(=O)NNC[C@H](O)[C@H](Cc1ccccc1)NC(=O)[C@@H](NC(=O)OC)C(C)(C)C)C(C)(C)C
metabolite_detected: Cytochrome P450 2D6 | Cytochrome P450 3A4 [4] | Liver microsome [2] | [3] | [1]

COC(=O)N[C@H](C(=O)NN(Cc1ccc(-c2ccccn2)cc1)C[C@H](O)[C@H](Cc1ccccc1)NC(=O)[C@@H](NC(=O)OC)C(C)(CO)CO)C(C)(C)C
metabolite_detected: Liver microsome [2] | [3] | [1]

COC(=O)N[C@H](C(=O)N[C@@H](Cc1ccccc1)[C@@H](O)CNN)C(C)(C)C
metabolite_detected: Liver microsome [2] | [3] | [1]

COC(=O)N[C@H](C(=O)N[C@@H](Cc1ccccc1)[C@@H](O)CN(Cc1ccc(-c2ccccn2)cc1)NC(=O)[C@@H](NC(=O)OC)C(C)(C)C)C(C)(C)C [ATAZANAVIR]
metabolite_detected: Liver microsome [5] | [6] | [7] | [8] | [9] | Liver microsome [10] | [11] | [12] | Liver microsome [13] | Liver microsome [14] | Cytochrome P450 3A4 [15] | [16] | [17] | Liver microsome [18] | [19] | [20] | [21] | [22] | Liver microsome [23] | [24] | [25]

COC(=O)N[C@H](C(=O)N[C@@H](Cc1ccccc1)[C@@H](O)CN(Cc1ccc(-c2ccccn2)cc1)NC(=O)[C@@H](NC(=O)OC)C(C)(C)CO)C(C)(C)CO
metabolite_detected: [3] | [1]
